Source: ChEMBL document CHEMBL1146776, “Identification and optimization of novel partial agonists of neuromedin B receptor using parallel synthesis” (Bioorg Med Chem Lett, 2004)

What follows are compounds tested on HeLa (assay: Cytotoxicity towards HeLa cells was determined). Details: Homo sapiens.
Type: functional, cell-based

| Compound | IC50 |
| --- | --- |
| COc1cccc2[nH]c3c(c12)CC(NC(=O)Nc1c(C(C)C)cccc1C(C)C)(C(=O)NCC1(c2ccccn2)CCCCC1)CC3 (single isomer, unassigned; (+)) | > 50000 nM |

These compounds were tested against T1, Neuromedin-B receptor (Homo sapiens, UniProt P28336) (assay: Agonistic activity was determined against human Neuromedin B receptor transfected in HEK293 cells as accumulation levels of inositol phosphate). Details: not given.
T1 sequence (P28336 whole entry): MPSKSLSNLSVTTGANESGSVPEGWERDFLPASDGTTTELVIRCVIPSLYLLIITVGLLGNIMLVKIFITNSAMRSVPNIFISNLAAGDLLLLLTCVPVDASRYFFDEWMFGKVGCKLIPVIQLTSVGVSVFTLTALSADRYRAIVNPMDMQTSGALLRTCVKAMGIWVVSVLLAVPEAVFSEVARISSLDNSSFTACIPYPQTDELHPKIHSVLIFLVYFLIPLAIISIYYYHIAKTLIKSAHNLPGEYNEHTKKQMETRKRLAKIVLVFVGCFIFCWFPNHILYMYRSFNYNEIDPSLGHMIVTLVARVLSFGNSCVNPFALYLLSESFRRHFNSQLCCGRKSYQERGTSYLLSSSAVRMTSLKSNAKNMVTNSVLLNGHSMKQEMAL
Type: functional, cell-based
Procedure, shortened: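 hNMBR-transfected HEK293 cells (2.5 · 10⁴) labelled overnight at 37 °C in high-glucose DMEM with 25 mM Hepes, 10% dialyzed FBS and myo-[³H]inositol. Compounds added in inositol-free DMEM with 0.3% BSA and 10 mM LiCl, 60 min, 37 °C. Lysis in 20 mM formic acid, 2 h, 4 °C. Inositol phosphates captured on SPA beads and counted next day.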

| EC50 | Compound |
| --- | --- |
| 603 nM | CC(C)c1cccc(C(C)C)c1NC(=O)NC1(C(=O)NCC2(c3ccccn3)CCCCC2)CCc2[nH]c3ccccc3c2C1 (stereo not given) |
| 17.7 nM | COc1cccc2[nH]c3c(c12)CC(NC(=O)Nc1c(C(C)C)cccc1C(C)C)(C(=O)NCC1(c2ccccn2)CCCCC1)CC3 (single isomer, unassigned; (+)) |
| 1970 nM | COc1cccc2[nH]c3c(c12)CC(NC(=O)Nc1c(C(C)C)cccc1C(C)C)(C(=O)NCC1(c2ccccn2)CCCCC1)CC3 (single isomer, unassigned; (-)) |
| 132 nM | COc1cccc2[nH]c3c(c12)CC(NC(=O)Nc1c(C(C)C)cccc1C(C)C)(C(=O)NCC1(c2ccccn2)CCCCC1)CC3 (stereo in doubt; 20) |

Each compound was assayed against T1, Neuromedin-B receptor (assay: Affinity of [125I][D-Tyr0]-NMB to human Neuromedin B receptor expressed in HEK293 cells). Details: not given.
Type: cell-based
Procedure, shortened: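 Whole-cell competition binding on HEK293 cells stably transfected with hNMBR, 1 · 10⁶ cells per well in DMEM. Incubation 1 h at room temperature with 150 pM ¹²⁵I-[D-Tyr0]NMB (2200 Ci/mmol). Bound and free ligand separated by filtration; bound counts read by scintillation counting.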

| Compound | IC50 |
| --- | --- |
| CCNC(=O)NC1(C(=O)NCC2(c3ccccn3)CCCCC2)CCc2[nH]c3ccccc3c2C1 (stereo not given) | > 10000 nM |
| CC(C)c1cccc(C(C)C)c1NC(=O)NC1(C(=O)NCC2(c3ccccn3)CCCCC2)CCc2[nH]c3cc(Br)ccc3c2C1 (stereo not given) | 2140 nM |
| CC(C)c1cccc(C(C)C)c1NC(=O)NC1(C(=O)NCC2(c3ccc(Cl)cc3)CC2)CCc2[nH]c3ccccc3c2C1 (stereo not given) | > 10000 nM |
| CC(C)c1cccc(C(C)C)c1NC(=O)NC1(C(=O)NCC2(c3ccccn3)CCCCC2)CCc2[nH]c3cccc(C(F)(F)F)c3c2C1 (stereo not given) | 3660 nM |
| CC(C)(CNC(=O)C1(NC(=O)Nc2ccc([N+](=O)[O-])cc2)CCc2[nH]c3ccccc3c2C1)c1ccccn1 (stereo not given) | 10000 nM |
| CC(C)c1cccc(C(C)C)c1NC(=O)NC1(C(=O)NCC2(c3ccccn3)CCCCC2)CCc2[nH]c3cccc([N+](=O)[O-])c3c2C1 (stereo not given) | > 10000 nM |
| CCOC(=O)c1cc(NC(=O)NC2(C(=O)NCC3(c4ccccn4)CCCCC3)CCc3[nH]c4ccccc4c3C2)cc(C(=O)OCC)c1 (stereo not given) | 1850 nM |
| O=C(NC1CCCCC1)NC1(C(=O)NCC2(c3ccccn3)CCCCC2)CCc2[nH]c3ccccc3c2C1 (stereo not given) | 3920 nM |
| O=C(Nc1ccc([N+](=O)[O-])cc1)NC1(C(=O)NCC2(c3ccccn3)CCS(=O)(=O)CC2)CCc2[nH]c3ccccc3c2C1 (stereo not given) | > 10000 nM |
| CC(=O)c1cccc(NC(=O)NC2(C(=O)NCC3(c4ccccn4)CCCCC3)CCc3[nH]c4ccccc4c3C2)c1 (stereo not given) | 2270 nM |
| COc1ccccc1NC(=O)NC1(C(=O)NCC2(c3ccccn3)CCCCC2)CCc2[nH]c3ccccc3c2C1 (stereo not given) | 8720 nM |
| O=C(Nc1ccc(OC(F)(F)F)cc1)NC1(C(=O)NCC2(c3ccccn3)CCCCC2)CCc2[nH]c3ccccc3c2C1 (stereo not given) | 3040 nM |
| Cc1cccc(C)c1NC(=O)NC1(C(=O)NCC2(c3ccccn3)CCCCC2)CCc2[nH]c3ccccc3c2C1 (stereo not given) | 5490 nM |
| CC(C)c1cccc(C(C)C)c1NC(=O)NC1(C(=O)NCC2(c3ccccn3)CCCCC2)CCc2[nH]c3cccc(C(=O)O)c3c2C1 (stereo not given) | > 10000 nM |
| NC(=O)NC1(C(=O)NCC2(c3ccccn3)CCCCC2)CCc2[nH]c3ccccc3c2C1 (stereo not given) | > 10000 nM |
| CC(C)c1cccc(C(C)C)c1NC(=O)NC1(C(=O)NCC2(c3ccccn3)CCCCC2)CCc2[nH]c3cccc(OC(F)(F)F)c3c2C1 (stereo not given) | 1890 nM |
| CC(C)c1cccc(C(C)C)c1NC(=O)NC1(C(=O)NCC2(c3ccccn3)CC2)CCc2[nH]c3ccccc3c2C1 (stereo not given) | 3350 nM |
| O=C(Nc1ccc([N+](=O)[O-])cc1)NC1(C(=O)NCCc2ccccn2)CCc2[nH]c3ccccc3c2C1 (stereo not given) | > 10000 nM |
| CC(C)c1cccc(C(C)C)c1NC(=O)NC1(C(=O)NCC(C)(C)c2ccccn2)CCc2[nH]c3ccccc3c2C1 (stereo not given) | 4150 nM |

Second part, the compound after the results:

| IC50 | Compound |
| --- | --- |
| 1110 nM | O=C(Nc1ccc(C(F)(F)F)cc1)NC1(C(=O)NCC2(c3ccccn3)CCCCC2)CCc2[nH]c3ccccc3c2C1 (stereo not given) |
| 1010 nM | CC(C)c1cccc(C(C)C)c1NC(=O)NC1(C(=O)NCC2(c3ccccn3)CCCCC2)CCc2[nH]c3cc(F)ccc3c2C1F (stereo not given) |
| 800 nM | O=C(Nc1ccc([N+](=O)[O-])cc1)NC1(C(=O)NCC2(c3ccccn3)CCCCC2)CCc2[nH]c3ccccc3c2C1 (stereo not given) |
| 790 nM | Cc1ccc2[nH]c3c(c2c1)C(C)C(NC(=O)Nc1c(C(C)C)cccc1C(C)C)(C(=O)NCC1(c2ccccn2)CCCCC1)CC3 (stereo in doubt; 23) |
| 700 nM | Cc1ccc2[nH]c3c(c2c1)C(C)C(NC(=O)Nc1c(C(C)C)cccc1C(C)C)(C(=O)NCC1(c2ccccn2)CCCCC1)CC3 (stereo in doubt; 22) |
| 660 nM | Cc1cccc2[nH]c3c(c12)CC(NC(=O)Nc1c(C(C)C)cccc1C(C)C)(C(=O)NCC1(c2ccccn2)CCCCC1)CC3 (stereo not given) |
| 620 nM | Cc1cc([N+](=O)[O-])ccc1NC(=O)NC1(C(=O)NCC2(c3ccccn3)CCCCC2)CCc2[nH]c3ccccc3c2C1 (stereo not given) |
| 350 nM | CC(C)c1cccc(C(C)C)c1NC(=O)N[C@@](C)(Cc1c[nH]c2ccccc12)C(=O)NCC1(c2ccccn2)CCCCC1 |
| 320 nM | CC(C)c1cccc(C(C)C)c1NC(=O)NC1(C(=O)NCC2(c3ccccn3)CCCCC2)CCc2[nH]c3ccccc3c2C1 (stereo not given) |
| 250 nM | COc1cccc2[nH]c3c(c12)CC(NC(=O)Nc1c(C(C)C)cccc1C(C)C)(C(=O)NCC1(c2ccccn2)CCCCC1)CC3 (stereo in doubt; 20) |
| 29 nM | COc1cccc2[nH]c3c(c12)CC(NC(=O)Nc1c(C(C)C)cccc1C(C)C)(C(=O)NCC1(c2ccccn2)CCCCC1)CC3 (single isomer, unassigned; (+)) |
